Measurements taken from ChEMBL document CHEMBL1124122, “Protoberberine alkaloids as antimalarials” (J Med Chem, 1988).
Values after ≈ are worked out from the molar mass of the structure shown. Active and inactive are the calls of the source.

Key:
[1] = tested on: Mus musculus; assay: In vivo Mean survival time of Plasmodium berghei parasitized mice dosed at 160 mg/kg; Toxic; format: functional, organism-based; parameters: dose 160 mg/kg
In short: (§1)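 Mice were infected with the drug-sensitive P. berghei strain KBG 173 and given the stated dose. T − C is the mean survival time of treated mice beyond that of untreated controls. A compound counts as active only if T − C is ≥ 6.2 days, and toxicity is flagged separately.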

[2] = tested on: Plasmodium falciparum; assay: In vitro antimalarial activity against Plasmodium falciparum D6.; format: functional, organism-based
In short: (§2)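 Parasite growth inhibition was read out as uptake of tritiated hypoxanthine.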

[3] = tested on: Plasmodium falciparum; assay: In vitro antimalarial activity against Plasmodium falciparum W2; format: functional, organism-based; in short: as §2
[4] = tested on: Mus musculus; assay: In vivo Mean survival time of Plasmodium berghei parasitized mice dosed at 640 mg/kg; Toxic; format: functional, organism-based; parameters: dose 640 mg/kg; in short: as §1
[5] = tested on: Mus musculus; assay: In vivo Mean survival time of Plasmodium berghei parasitized mice dosed at 40 mg/kg; format: functional
In short: (§3)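 Mice infected with drug-sensitive Plasmodium berghei strain KBG 173. Result given as T − C: the mean survival time of treated mice beyond that of untreated infected controls. A compound counts as active when T − C is ≥ 6.2 days.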

[6] = tested on: Mus musculus; assay: In vivo Mean survival time of Plasmodium berghei parasitized mice dosed at 640 mg/kg; format: functional; in short: as §3
[7] = tested on: Mus musculus; assay: In vivo Mean survival time of Plasmodium berghei parasitized mice dosed at 160 mg/kg; format: functional; in short: as §3
[8] = tested on: Plasmodium falciparum; assay: (§4) In vitro antimalarial activity against Plasmodium falciparum D6; format: functional, organism-based
In short: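 Parasite growth inhibition read as uptake of tritiated hypoxanthine.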

[9] = tested on: Plasmodium falciparum; assay: as §4; format: functional, organism-based; in short: as §2; remark: listed apart in the source
[10] = tested on: Mus musculus; assay: In vivo Mean survival time of Plasmodium berghei parasitized mice dosed at 160 mg/kg; Not active; format: functional, organism-based; parameters: dose 160 mg/kg; in short: as §1
[11] = tested on: Mus musculus; assay: In vivo Mean survival time of Plasmodium berghei parasitized mice dosed at 640 mg/kg; Not active; format: functional, organism-based; parameters: dose 640 mg/kg; in short: as §1
[12] = tested on: Mus musculus; assay: In vivo Mean survival time of Plasmodium berghei parasitized mice dosed at 40 mg/kg; Not active; format: functional, organism-based; parameters: dose 40 mg/kg; in short: as §1

SMILES	T-C [1]	IC50 [2]	IC50 [3]	T-C [4]	T-C [5]	T-C [6]	T-C [7]	IC50 [8]	IC50 [9]	T-C [10]	T-C [11]	T-C [12]
COc1cc2c(cc1OC)-c1cc3ccc(OC)c(OC)c3c[n+]1CC2.[Cl-] [PALMATINE CHLORIDE]	Toxic	0.281 µg/mL	0.163 µg/mL	Toxic	0.5 days	–	–	–	–	–	–	–
COc1ccc2c(OC)c3[n+](cc2c1OC)CCc1cc2c(cc1-3)OCO2	–	0.568 µg/mL	0.701 µg/mL	–	-0.2 days	0.2 days	-0.2 days	–	–	–	–	–
COc1ccc2c(c1OC)CN1CCc3cc4c(cc3[C@@H]1C2)OCO4 [CANADINE]	–	–	1.74 µg/mL (≈ 5.12 µM)	–	0.1 days	0.3 days	0.1 days	0.555 µg/mL (≈ 1.64 µM)	–	–	–	–
COc1ccc2cc3n(c(=O)c2c1OC)CCc1cc2c(cc1-3)OCO2 [OXYBERBERINE]	–	0.557 µg/mL (≈ 1.59 µM)	2.01 µg/mL (≈ 5.71 µM)	–	0.1 days	0.3 days	0.5 days	–	–	–	–	–
COc1ccc2cc3[n+](cc2c1OC)CCc1cc2c(cc1-3)OCO2.[Cl-] [BERBERINE CHLORIDE]	–	–	0.148 µg/mL	Toxic	0.6 days	–	1 days	–	0.141 µg/mL	–	–	–
COc1ccc2c(c1OC)C[N+]1([O-])CCc3cc4c(cc3C1C2)OCO4 (stereo not given)	–	–	0.558 µg/mL (≈ 1.57 µM)	–	0 days	0 days	0.2 days	0.565 µg/mL (≈ 1.59 µM)	–	–	–	–
COc1ccc2c(c1OC)C[N+]1(C)CCc3cc4c(cc3C1C2)OCO4.[I-] (stereo not given)	–	–	1.34 µg/mL	–	–	–	–	0.97 µg/mL	–	inactive	inactive	inactive
COc1ccc2c(c1OC)CN1CCc3cc4c(cc3C1=C2)OCO4 [DIHYDROBERBERINE]	Toxic	–	0.171 µg/mL (≈ 0.507 µM)	Toxic	-0.2 days	–	–	0.12 µg/mL (≈ 0.356 µM)	–	–	–	–
COc1cc2c(cc1O)CC[n+]1cc3c(OC)c(OC)ccc3cc1-2.[Cl-] [JATRORRHIZINE CHLORIDE]	–	–	1.61 µg/mL	–	–	–	–	0.422 µg/mL	–	inactive	inactive	inactive
COc1ccc2c(c1OC)C(C#N)N1CCc3cc4c(cc3C1=C2)OCO4 (stereo not given)	–	0.101 µg/mL (≈ 0.279 µM)	0.143 µg/mL (≈ 0.395 µM)	–	–	–	–	–	–	inactive	inactive	inactive
